The text below walks through data of ChEMBL document CHEMBL4028901, “Novel Antitubercular 6-Dialkylaminopyrimidine Carboxamides from Phenotypic Whole-Cell High Throughput Screening of a SoftFocus Library: Structure-Activity Relationship and Target Identification Studies” (J Med Chem, 2017).

pKd: −log10 of the molar value. ≈ marks a conversion by molar mass, not a printed value. Calls of active or inactive are those of the source. The rule behind the calls is not given here.

The test system of test [1] is Mycobacterium tuberculosis variant bovis BCG. In words: Binding affinity to Mycobacterium bovis BCG Rv3169 using sepharose beads derivatized with 6-((3-aminopropyl)(benzyl)amino)-N-(4-(4-methylpiperazin-1-yl)phenyl)pyrimidine-4-carboxamide by LC-MS/MS based chemoproteomics assay. An outline of the steps: (§1)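 BCG lysate (0.25 mg) pre-incubated with compound or DMSO, then bound to probe-derivatized sepharose beads (0.04 mM) for 1 h at 4 °C. Six compound concentrations used, top 30 μM with 1:4 steps. Includes vehicle duplicates and rebinding duplicates to measure depletion. Bound proteins eluted and quantified by TMT LC-MS/MS. Apparent Kd corrected for depletion by the beads.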

Test [2] in a line: Binding affinity to Mycobacterium bovis BCG Rv3768. As to conditions: read-out: Kd(app). Also on record: species or system Mycobacterium tuberculosis variant bovis BCG.
In test [3] the test system is Mycobacterium tuberculosis variant bovis BCG. In words: Binding affinity to Mycobacterium bovis BCG Rv3768 using sepharose beads derivatized with 6-((3-aminopropyl)(benzyl)amino)-N-(4-(4-methylpiperazin-1-yl)phenyl)pyrimidine-4-carboxamide by LC-MS/MS based chemoproteomics assay. An outline of the steps: as §1
Test [4] in a line: Binding affinity to Mycobacterium bovis BCG Rv3169. As to conditions: read-out: Kd(app). Also on record: species or system Mycobacterium tuberculosis variant bovis BCG.
Test [5] concerns Mycobacterium tuberculosis. In words: Antibacterial activity against GFP-fused Mycobacterium tuberculosis H37RvMA expressing QcrB mutant grown in 7H9/GLU/ADC medium measured on day 7 and day 14 post inoculation by fluorescence plate reader assay. It is filed as functional. An outline of the steps: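 Mtb::gfp strains (H37RvMa::pMSP12GFP background), two-fold dilutions 20–0.039 µM in 7H9 with Tween-80, glycerol and ADC, or in GAST-Fe pH 6.6, at 5% final DMSO. Cultures grown to OD600 ~0.6 and diluted 1:500 (7H9) or 1:100 (GAST/Fe). […] Data normalised to rifampicin and DMSO controls; MIC90 taken from dose-response curves.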

In the case of `CN1CCN(c2ccc(NC(=O)c3cc(N(C)Cc4ccc(C(F)(F)F)cc4)ncn3)cc2)CC1`, the outcome in test [1] and in test [3] was Active. Moreover, the figures for the pKd in test [2] and in test [4] were 5.42 to 5.68 and 6.16 to 6.21, respectively.
Regarding `O=C(Nc1ccccc1)c1ccc(=O)n(Cc2ccc(F)cc2)c1`, the outcome in test [1] and in test [3] was inactive.
For `COc1ccc(NC(=O)c2cc(N(C)Cc3ccccc3)ncn2)cc1`, the MIC99 (as a rule, an inhibitory concentration at the 99% level, which refers to growth in some studies and to a panel of isolates in others) in test [5] stood at 20 µM (≈ 6.97 µg/mL).
